Experimental data from PMC3645320 (Biochimica et biophysica acta, 2011).
Like-named read-outs stand apart in the source and are kept apart here.

Legend:
[1] = target: W60dA human recombinant thrombin (Homo sapiens, UniProt P00734, W413A); assay: HPLC-based kinetic assay of FXIII; assay type: biochemical; details: W60dA thrombin relative to WT thrombin
[2] = target: T1, W215A human recombinant thrombin (Homo sapiens, UniProt P00734, W590A); assay: HPLC-based kinetic assay of FXIII; assay type: biochemical; details: W215A thrombin relative to WT thrombin
[3] = target: T2, L99A human recombinant thrombin (Homo sapiens, UniProt P00734, L459A); assay: HPLC-based kinetic assay of FXIII; assay type: biochemical; details: L99A thrombin relative to WT thrombin
[4] = target: T3, E217A human recombinant thrombin (Homo sapiens, UniProt P00734, E592A); assay: HPLC-based kinetic assay of FXIII; assay type: biochemical; details: E217A thrombin relative to WT thrombin
How it was run: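 Recombinant human E217A thrombin (over 90% active by hirudin titration) at 33.6 or 78.4 nM depending on peptide, acting on acetylated/amidated FXIII (28–41) segment peptides at 100–3000 μM. Conditions: 50 mM H3PO4, 100 mM NaCl, 0.1% PEG, pH 7.4, 25 °C. Timed aliquots quenched in 12.5% H3PO4. FXIII (28–37) product measured by RP-HPLC against a calibration curve.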

[5] = target: T3, E217A human recombinant thrombin; details: E217A thrombin relative to WT thrombin; ref [37]; cited from earlier work
[6] = target: Y60aA human recombinant thrombin (Homo sapiens, UniProt P00734, Y410A); assay: HPLC-based kinetic assay of FXIII; assay type: biochemical; details: Y60aA thrombin relative to WT thrombin
[7] = target: T1, W215A human recombinant thrombin; details: W215A thrombin relative to WT thrombin; ref [37]; cited from earlier work
[8] = target: T2, L99A human recombinant thrombin; details: ref [37], cited from earlier work

Substance | Km (in words) [1] | decrease in kcat [1] | decrease in kcat [2] | decrease in kcat/Km [2] | decrease in kcat [3] | loss in kcat [4] | decrease in kcat [5] | increase in Km [5] | increase in Km [6] | decrease in kcat/Km [7] | decrease in kcat ([8]; L99A thrombin relative to WT thrombin) | Km and kcat (in words) ([8]; L99A thrombin, relative to WT thrombin or across the V34X series)
Ac-TVELQGFVPRGVNL-NH2 [FXIII (28–41) V34F AP] | comparable to that of WT thrombin | 4 fold | 3 fold | 3 fold | 2 fold | 2 fold | – | – | – | – | – | –
Ac-TVELQGLVPRGVNL-amide (Ac-TVELQGLVPRGVNL-NH2) [FXIII (28–41) V34L AP] | – | – | – | – | – | – | ≤ 2 fold | 3–4 fold | 2 fold | – | – | –
Ac-TVELQGPVPRGVNL-NH2 [FXIII (28–41) V34P AP] | – | 1.3 fold | 2 fold | – | – | – | – | – | – | – | – | –
Ac-TVELQGVVPRGVNL-NH2 [FXIII (28–41) V34 AP] | – | 3 fold | – | – | – | – | ≤ 2 fold | 3–4 fold | 2 fold | 4 fold | 3 fold | highest Km values of the IIa L99A series
